Screening results as filed in PubChem BioAssay.
TAAR1 antagonist: human TAAR1 antagonists, primary screen, Fluo-8 calcium fluorescence, CHO RD-HGA16 cells | Trace amine-associated receptor 1 (Homo sapiens), Q96RJ0 | antagonist | 360,000 compounds, 1.5% hits | inhibition, % at 3 µM;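 active = inhibition above a per-plate cutoff, the mean inhibition of test compounds on that plate plus 3 SD, cut at about 49% in these data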;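 also: 0% = DMSO plus EC80 beta-PEA response and 100% = DMSO alone without agonist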
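Test system – hTAAR1-expressing CHO RD-HGA16 cells, Gα16-coupled · Reagent – β-PEA at EC80 concentration, post-compound challenge · Compound dosing – 3 µM, single point · Timing – 140 s kinetic read after compound, 140 s after agonist · Detection – Fluo-8 intracellular calcium dye fluorescence, real-time kinetic reads · Control set – DMSO and EC80 PEA controls · Repeats – n of 1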
m5-HT2A agonist: mouse Htr2a agonists via beta-arrestin recruitment, primary screen, cell-based, luminescence | 5-hydroxytryptamine receptor 2A (Mus musculus), P35363 | CHO-K1 mHTR2A beta-arrestin complementation; percent of 30 µM serotonin response | activation, % at 7.6 µM | 360,000 compounds, 0.66% hits;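 active = activation above a run cutoff, the mean activation of all tested compounds plus 3 SD, cut at about 14% in these data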;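 also: 0% = plate median of compound wells and 100% = 30 µM serotonin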
MC4R antagonist: MC4R antagonists of cAMP signaling, primary screen, cell-based, TR-FRET, antagonist arm of biased-ligand search. AID 540295, 2011. MC4R-expressing cells, MTII-stimulated cAMP, LANCE TR-FRET. Melanocortin receptor 4 (Homo sapiens), P32245. 360,000 compounds, 0.48% hits. inhibition, % at 6.5 µM;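 active = inhibition above its plate's cutoff, the mean of tested wells on that plate plus 3 SD, cut at about 29% in these data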;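 also: 0% = Melanotan II alone and 100% = Melanotan II plus saturating MCL0020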
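System: U2OS-MC4R stable cell line; Technique: Eu-cAMP/anti-cAMP TR-FRET, emission 671 nm; Repeats: single well per compound; Also added: Melanotan II; Dosing: one concentration, 6.5 µM nominal; Schedule: 30-min compound, 1-h challenge, 1-h detection, room temperature.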
TAAR1 ag: human TAAR1 agonists, primary screen, Fluo-8 calcium fluorescence, CHO RD-HGA16 cells. Trace amine-associated receptor 1 (Homo sapiens), Q96RJ0. vehicle wells 0%, saturating PEA agonist 100%. activation, % at 3 µM. 360,000 compounds, 0.99% hits;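 active = activation above the mean activation of all test compounds in the run plus 3 SD, cut at about 38% in these data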
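Repeats: no replicates (n 1) | Material: CHO-derived RD-HGA16 cells with stable Gα16 and human TAAR1 | Technique: Kinetic Fluo-8 calcium fluorescence | Schedule: 17-24 h seeding, 75 min 37 °C dye, 30 min RT | Evaluation: % activation from peak over basal fluorescence ratio, DMSO-to-PEA scaled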
B2AR ag: beta2AR agonists driving receptor internalization, primary screen, cell-based, FAP fluorogen, flow cytometry | Am2.2-beta2AR cells | 340,000 compounds, 0.43% hits | response, % (test concentration not listed) | AID 504454, 2011 | Beta-2 adrenergic receptor (Homo sapiens), P07550;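 active = response above a set limit, near 3 SD of response in nonfluorescent compounds, cut at about 42% in these data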
Target sequence (P07550 whole entry, looked up): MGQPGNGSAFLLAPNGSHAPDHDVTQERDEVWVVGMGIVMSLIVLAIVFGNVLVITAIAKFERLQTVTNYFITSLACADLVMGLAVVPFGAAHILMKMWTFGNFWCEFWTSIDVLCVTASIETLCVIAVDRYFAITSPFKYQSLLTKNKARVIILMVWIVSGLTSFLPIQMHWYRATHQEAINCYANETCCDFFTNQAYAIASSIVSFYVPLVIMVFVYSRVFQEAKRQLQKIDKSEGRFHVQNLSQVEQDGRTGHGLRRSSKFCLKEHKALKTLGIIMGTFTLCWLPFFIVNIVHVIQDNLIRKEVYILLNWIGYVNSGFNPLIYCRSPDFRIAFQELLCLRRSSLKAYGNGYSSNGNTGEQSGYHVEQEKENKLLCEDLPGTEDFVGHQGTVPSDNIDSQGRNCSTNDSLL
MC4R barr agon: MC4R agonists recruiting beta-arrestin, primary screen, cell-based, luminescence, agonist arm of biased-ligand search | Melanocortin receptor 4 (Homo sapiens), P32245 | AID 540308, 2011 | U2OS MC4R beta-arrestin complementation; percent of melanotan II response, DMSO zero | activation, % at 8.9 µM | 360,000 compounds, 0.98% hits;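 active = activation above a per-plate cutoff, the mean activation of sample wells on that plate plus 3 SD, cut at about 8% in these data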
TAAR1 ag confirm: human TAAR1 agonists, retest of hits, confirmation, Fluo-8 calcium fluorescence, CHO RD-HGA16 cells | shares compounds with TAAR1 ag | AID 651783, 2012 | activation, % at 3 µM | scaled: DMSO 0%, maximal phenethylamine 100% | 2,400 compounds, 82% hits;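 active = activation above a cutoff set at the run's mean compound activation plus 3 SD, cut at about 39% in these data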
Ga16 ag counter: nonselective calcium mobilization agonists, CHO-Ga16 cells, counter-screen for hTAAR1 agonist project, cell-based, fluorescence, CHO-Ga16 parental line; shares compounds with TAAR1 ag; Fluo-8 calcium fluorescence; normalized to maximal ATP response, DMSO zero; activation, % at 3 µM; 2,400 compounds, 50% hits;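 active = activation above the run cutoff, the mean activation over all tested wells plus 3 SD, cut at about 12% in these data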;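 also: 0% = DMSO wells and 100% = maximal ATP response on the peak over basal ratio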
TAAR1 desens: TAAR1 desensitization by agonist hits, confirmation, counter-screen for TAAR1 agonist project, cell-based, fluorescence, tachyphylaxis; shares compounds with TAAR1 ag; CHO RD-HGA16 hTAAR1, Fluo-8 calcium, beta-PEA response inhibition; inhibition, % at 3 µM; 2,400 compounds, 46% hits;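 active = inhibition above the run cutoff, the mean inhibition of all test compounds plus 3 SD, cut at about 49% in these data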;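 also: beta-PEA stimulus applied at its EC80; loss of beta-PEA calcium signal after compound pretreatment read as receptor desensitization; 0% = DMSO with beta-PEA at EC80 and 100% = DMSO alone without agonist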
Ga16 antag count: inhibition of ATP-evoked calcium response in CHO-Ga16 cells, counter-screen for TAAR1 agonist project, cell-based, fluorescence | CHO-Ga16 ATP-induced calcium, Fluo-8 fluorescence | AID 651952, 2012 | shares compounds with TAAR1 ag | 2,400 compounds, 39% hits | inhibition, % at 3 µM;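 active = inhibition above the plate's mean compound inhibition plus 3 SD, computed per plate, cut at about 22% in these data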;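 also: 0% = EC80 ATP with DMSO and 100% = DMSO wells without ATP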
Numbers without * were called inactive; / = no result given. Sampled rows, rich in hits. Any-hit rate of the full collection: about 4.3%.

SMILES	TAAR1 antagonist	m5-HT2A agonist	MC4R antagonist	TAAR1 ag	B2AR ag	MC4R barr agon	TAAR1 ag confirm	Ga16 ag counter	TAAR1 desens	Ga16 antag count
COc1ccc(NC(=O)Cc2ccc(Cl)cc2Cl)cn1	1	3	8	56*	-1	0	24	7	13	8
COc1ccc(NS(=O)(=O)c2ccc(-n3nnc4ccccc43)c([N+](=O)[O-])c2)cc1	32	-15	0	52*	-5	-1	72*	39*	50*	40*
CCc1ccc(Nc2cc(=O)n(C3CCCCC3)c(=O)[nH]2)cc1	44	-3	-4	79*	10	0	108*	50*	81*	32*
CCOC(=O)c1cnn(-c2nc(SC)nc3sc4c(c23)CCCC4)c1N	84*	5	4	85*	-18	-3	13	15*	31	40*
COc1ccc(C(=O)OCCN2CCN(C3=NS(=O)(=O)c4ccccc43)CC2)cc1OC	6	-1	2	1	4	-1	/	/	/	/
O=C(NN=Cc1ccco1)C(=O)Nc1cccc(C(F)(F)F)c1	8	/	/	3	/	/	/	/	/	/
CC(Oc1ccc(Br)cc1)C(=O)Nc1ccc(S(=O)(=O)NC2=NCCCCC2)cc1 (configuration not stated)	72*	0	9	95*	-4	0	119*	78*	81*	47*
Cc1ccc(Cn2c(CN(C)Cc3ccccc3)nc3c2c(=O)n(C)c(=O)n3C)cc1	0	11	9	70*	0	2	40*	26*	19	20
O=C(COc1ccc(Br)cc1CNCCc1ccccc1)NCc1ccccc1	69*	-10	13	94*	24	1	89*	25*	80*	43*
COCCCNCCCCOc1c(Cl)cc(C)cc1Br	32	-5	7	59*	-2	1	92*	22*	77*	8
C[C@H](CO)N1C[C@H](C)[C@@H](CN(C)C(=O)c2ccccc2)Oc2cc(C#C[C@@H](C)O)ccc2S1(=O)=O	-8	9	3	9	/	1	/	/	/	/
COC(=O)C1=C(C)N(Cc2ccc(C(F)(F)F)cc2)C(=NCc2ccccc2C(F)(F)F)NC1c1ccc(Cl)cc1 (configuration not stated)	7	/	/	3	/	/	/	/	/	/
O=C(NCc1cccnc1)Nc1ccc(Cl)cc1	-8	-4	2	6	-6	-2	/	/	/	/
CC1CCCN(CCC(=O)c2ccc(Br)cc2)C1 (configuration not stated)	22	8	11	75*	-6	-1	93*	3	57*	7
COC(=O)[C@]12CCCCC=C1N(Cc1cccc3ccccc13)C(=O)[C@H](CC(=O)NCCc1ccccc1OC)C2	-6	2	/	45*	/	/	44*	-1	15	20
Brc1ccc2c(c1)C(C1=NCCN1)c1ccccc1CS2 (configuration not stated)	-6	5	0	3	6	-1	/	/	/	/
NC(Cc1ccc(F)cc1)c1csc(Nc2nccc(C(F)(F)F)n2)n1 (configuration not stated)	27	2	-5	72*	/	3	86*	54*	56*	55*
CCOc1ccc(N(CC(=O)Nc2c(C)cc(C)cc2C)C2=NC3CS(=O)(=O)CC3S2)cc1 (configuration not stated)	-8	-6	9	3	/	-1	/	/	/	/
Cc1cc(/C=C2\C(=N)N3N=C(c4ccco4)SC3=NC2=O)c(C)n1Cc1ccccc1	103*	2	19	130*	1	0	107*	79*	104*	91*
Cc1onc(-c2ccccc2)c1C(=O)NNC(=S)NC(=O)/C=C/c1ccccc1	55*	-2	2	136*	7	-5	149*	126*	90*	61*
O=C(CCS(=O)(=O)c1cccs1)Nc1ccc(C(=O)NCc2cccs2)cc1	0	-4	7	6	3	0	/	/	/	/
NC(CCc1ccccc1)c1csc(NC(=O)Nc2cccc(C(F)(F)F)c2)n1 (configuration not stated)	36	2	11	49*	/	8.8*	39*	19*	35	40*
CCCC(=O)N1CCCC(c2cc(C(=O)NCc3ccccc3)no2)C1 (configuration not stated)	-34	0	0	6	/	0	/	/	/	/
Cc1cccc(CS(=O)(=O)Cc2ccc(C(=O)NCCc3ccccc3)o2)c1	25	-4	5	48*	5	-2	31	4	8	16
CC(NC(=O)c1ccc(Cl)cc1Cl)C(c1ccccc1)N1CCOCC1 (configuration not stated)	-3	1	4	5	3	-2	/	/	/	/
NC(Cc1ccc(Cl)cc1)c1csc(Nc2nccc(C(F)(F)F)n2)n1 (configuration not stated)	38	-1	6	55*	/	6	88*	62*	74*	73*
O=C(NCC(c1ccco1)N1CCc2ccccc2C1)C(=O)Nc1ccccc1F (configuration not stated)	16	-3	3	46*	-3	2	48*	2	16	18
CCOC(=O)c1cnc2ccc(C(=O)OC)cc2c1Nc1ccc(C(=O)O)cc1	8	1	2	15	0	1	/	/	/	/
COc1cc(Cl)c(NC2=CC(=O)C(=O)c3ccccc32)c(OC)c1	0	3	-14	1	22	-2	/	/	/	/
